Measurements from article PMC9292215 (Clinical Pharmacology and Therapeutics, 2021).
Marks after values point to notes of the source that are not given here.

Legend:
[1] = Phase I SAD/FI/MAD study: adverse events; format: in vivo, human
FAAH = molecular target: T1, FAAH (Homo sapiens, UniProt O00519); test: Leukocyte FAAH activity in participants; format: in vivo
T1 sequence (O00519 1-579): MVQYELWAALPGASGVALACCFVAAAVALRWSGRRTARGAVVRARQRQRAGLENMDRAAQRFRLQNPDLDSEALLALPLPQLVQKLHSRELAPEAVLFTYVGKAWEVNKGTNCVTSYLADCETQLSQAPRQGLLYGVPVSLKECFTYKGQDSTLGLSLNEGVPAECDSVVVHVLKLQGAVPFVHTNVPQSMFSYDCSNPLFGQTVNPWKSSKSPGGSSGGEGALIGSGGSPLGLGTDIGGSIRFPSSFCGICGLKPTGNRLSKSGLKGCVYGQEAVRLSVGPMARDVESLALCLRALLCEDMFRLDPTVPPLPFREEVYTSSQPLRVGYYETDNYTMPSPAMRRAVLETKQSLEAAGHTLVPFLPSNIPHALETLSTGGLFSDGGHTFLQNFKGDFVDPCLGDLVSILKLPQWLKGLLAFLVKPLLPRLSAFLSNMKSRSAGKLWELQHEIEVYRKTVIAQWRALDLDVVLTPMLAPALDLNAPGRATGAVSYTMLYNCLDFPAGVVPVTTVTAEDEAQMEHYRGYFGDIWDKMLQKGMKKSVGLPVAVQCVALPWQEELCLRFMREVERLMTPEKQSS
How it was run: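 Healthy men and women aged 18–55 years (BMI 19–30 kg/m²) took single oral capsule doses of test compound (0.25–100 mg) or matching placebo in a double-blind design. They fasted at least 8 h before and 1 h after dosing. Leukocyte FAAH activity was followed after dosing and expressed as percent inhibition, judged by visual inspection. Values are means of six participants per group.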

anandamide (AEA) = test: Plasma anandamide; format: in vivo, human; settings: for AEA AUC0–24: Day 1; for AEA AUC0–τ: Day 10
How it was run: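 In a double-blind, placebo-controlled multiple-dose part, healthy adult men and women in groups of eight (six active, two placebo) took oral test compound once daily for 10 days. They fasted at least 8 h before and 1 h after dosing. Plasma anandamide AUCs were taken on Days 1 and 10, with a Day 10/Day 1 ratio. Data are mean (CV%); tmax is median (range).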

[2] = MAD 50 mg, moderate, serious, participant with fatal outcome

## CN(C(=O)n1cnc(-c2ccc[n+]([O-])c2)c1)C1CCCCC1 [BIA 10-2474, 3-(1-(cyclohexyl(methyl)carbamoyl)-1H-imidazol-4-yl)pyridine 1-oxide]
[1]; 2.5 mg once daily 10 days, N = 6
  Any AE, n (%): 1 (16.7%)
[1]; 5 mg once daily 10 days, N = 6
  Any AE, n (%): 1 (16.7%)
[1]; 10 mg once daily 10 days, N = 6
  Any AE, n (%): 3 (50%)
[1]; 10 mg/day, mild
  duration of blurred vision: < 2.5 h
[1]; 10 mg/day, two participants
  participants with blurred vision: 2.3%
[1]; 20 mg once daily 10 days, N = 6
  Any AE, n (%): 4 (66.7%)
[1]; MAD 50 mg
  Abdominal pain, No. events: 1
  Asthenia, No. events: 1
  Blurred vision, No. events: 1
  Diarrhea, No. events: 2
  Dizziness, No. events: 2
  Nausea, No. events: 1
[1]; MAD 50 mg, 3 moderate
  Headache, No. events: 2 + 3^#
[1]; MAD 50 mg, moderate
  Hot Flush, No. events: 1^#
  Soft feces, No. events: 1^#
[1]; MAD 50 mg, moderate, serious
  Diplopia, No. events: 1^#§
  Transient global amnesia, No. events: 1^#§
[1]; [2]
  Dysarthria, No. events: 1^#§&
  Feeling drunk, No. events: 1^#§&
[1]; MAD 50 mg, serious
  Vitreous floaters, No. events: 1^§*
[1]; MAD 50 mg, severe, serious
  Hemiparesis, No. events: 1^£§
[1]; MAD 50 mg, severe, serious, hospitalization
  Nervous system disorder, No. events: 1^£§H
[1]; any dose of BIA 10-2474, 15 participants
  participants reporting treatment-emergent adverse effects: 17.9%
[1]; repeated 50 mg (up to day 5), one with fatal outcome
  participants with CNS (serious) adverse events: five of six
[1]; single 40 mg, 10 and 20 mg/day for 10 days, three participants
  participants with headache: 3.6%
[1]; single dose 0.25 mg, N = 6
  Any AE, n (%): 0
[1]; single dose 1.25 mg, N = 6
  Any AE, n (%): 0
[1]; single dose 2.5 mg, N = 6
  Any AE, n (%): 1 (16.7%)
[1]; single dose 5 mg, N = 6
  Any AE, n (%): 0
[1]; single dose 10 mg, N = 6
  Any AE, n (%): 1 (16.7%)
[1]; single dose 20 mg, N = 6
  Any AE, n (%): 0
[1]; single dose 40 mg (SAD and FI combined), N = 18
  Any AE, n (%): 5 (27.8%)
[1]; single dose 100 mg, N = 6
  Any AE, n (%): 1 (16.7%)
[1]; up to 100 mg single dose and up to 20 mg once daily for 10 days
  tolerability: well tolerated
FAAH; 5 mg and above, visual inspection
  apparent maximum FAAH inhibition: > 97%
FAAH; doses above 2.5 mg
  duration of FAAH inhibition by more than 90%: at least 72 hours
FAAH; doses above 2.5 mg, for at least 72 hours
  FAAH activity inhibited: more than 90%
FAAH; single dose 0.25 mg, visual inspection
  FAAH inhibition: more than 50%
Anandamide (AEA); 2.5 mg once daily
  AEA Ratio (AUCD10/D1): 1.27
  AEA AUC0–24: 42.8 (17.1) ng⋅hour/mL
  AEA AUC0–τ: 54.2 (9.41) ng⋅hour/mL
Anandamide (AEA); 5 mg once daily
  AEA Ratio (AUCD10/D1): 1.25
  AEA AUC0–24: 44.9 (23.4) ng⋅hour/mL
  AEA AUC0–τ: 56.3 (17.7) ng⋅hour/mL
Anandamide (AEA); 10 mg once daily
  AEA Ratio (AUCD10/D1): 1.16
  AEA AUC0–24: 52.2 (19.3) ng⋅hour/mL
  AEA AUC0–τ: 60.8 (17.9) ng⋅hour/mL
Anandamide (AEA); 20 mg once daily
  AEA Ratio (AUCD10/D1): 1.22
  AEA AUC0–24: 51.2 (19.6) ng⋅hour/mL
  AEA AUC0–τ: 62.8 (21.7) ng⋅hour/mL
Anandamide (AEA); achieved with 10 mg/day
  BIA 10-2474 plasma exposure giving relevant AEA increases: around 1,500 ng⋅h/mL
Anandamide (AEA); single dose 0.25 mg
  AEA AUC0–t: 27.5 (34.1) ng⋅hour/mL
Anandamide (AEA); single dose 1.25 mg
  AEA AUC0–t: 68.0 (13.1) ng⋅hour/mL
Anandamide (AEA); single dose 2.5 mg
  AEA AUC0–t: 101 (17.2) ng⋅hour/mL
Anandamide (AEA); single dose 5 mg
  AEA AUC0–t: 109 (11.2) ng⋅hour/mL
Anandamide (AEA); single dose 10 mg
  AEA AUC0–t: 137 (8.92) ng⋅hour/mL
Anandamide (AEA); single dose 20 mg
  AEA AUC0–t: 149 (6.20) ng⋅hour/mL
Anandamide (AEA); single dose 40 mg
  AEA AUC0–t: 160 (26.42) ng⋅hour/mL
Anandamide (AEA); single dose 100 mg
  AEA AUC0–t: 188 (22.4) ng⋅hour/mL
  increase in plasma AEA AUC compared with placebo: 12.5 fold
Anandamide (AEA); single doses
  return of AEA to baseline: > 72 hours post dose
